In ChEMBL document CHEMBL4038328, “Structure-Guided Optimization of HIV Integrase Strand Transfer Inhibitors” (J Med Chem, 2017):

How the values were obtained:
[1] = Inhibition of HIV1 integrase 3' processing activity using 5'-end 32P labeled DNA substrate measured after 2 hrs by PAGE based phosphor imaging method; design: species or system Human immunodeficiency virus 1
Procedure, shortened: (§1)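 Gel-based assay, Mg2+ cofactor: 400 nM integrase with 20 nM DNA substrate 5′-32P-labeled on transferred strand in 50 mM MOPS pH 7.2, 7.5 mM MgCl2, 14 mM 2-mercaptoethanol, inhibitor or DMSO; 2 h at 37 °C. Stopped with formamide/SDS loading buffer; products resolved on 16% denaturing polyacrylamide gels, quantified by phosphorimaging.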

[2] = system: Human immunodeficiency virus 1; experiment: Antiviral activity against VSV-G pseudotyped HIV1 harboring integrase H51Y/R263K double mutant infected in HOS cells pretreated […] for 3 hrs followed by viral infection measured after 48 hrs by luciferase reporter gene assay; format: functional, cell-based; details: Human immunodeficiency virus 1, HOS
Procedure, shortened: (§2)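 Single-round luciferase HIV-1 vector (pNLNgoMIVR−ΔLUC carrying WT or mutant IN) was pseudotyped with VSV-g by calcium phosphate co-transfection of 293 cells, and supernatant was harvested after 48 h. HOS cells were seeded at 4000/well in DMEM with 5% FBS and 5% newborn calf serum. They were pretreated 3 h at 37 °C with 5–0.0001 μM (11 serial dilutions), then infected for 48 h. Luminescence was normalized to untreated cells, and EC50 came from nonlinear regression.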

[3] = system: Human immunodeficiency virus 1; experiment: Antiviral activity against VSV-G pseudotyped HIV1 harboring integrase T66I mutant infected in HOS cells pretreated […] for 3 hrs followed by viral infection measured after 48 hrs by luciferase reporter gene assay relative to dolutegravir; format: functional
[4] = system: Human immunodeficiency virus 1; experiment: Selectivity ratio of EC50 for VSV-G pseudotyped HIV1 harboring integrase R263K mutant infected in HOS cells to EC50 for VSV-G pseudotyped HIV1 harboring wild-type integrase infected in HOS cells; format: functional
Procedure, shortened: (§3)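 Fold change is the EC50 against the mutant-IN vector divided by the EC50 against the WT-IN vector. Both come from the single-round luciferase infectivity assay in HOS cells, with a 3 h compound pretreatment followed by 48 h infection.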

[5] = system: Human immunodeficiency virus 1; experiment: Antiviral activity against VSV-G pseudotyped HIV1 harboring integrase E92Q mutant infected in HOS cells pretreated […] for 3 hrs followed by viral infection measured after 48 hrs by luciferase reporter gene assay relative to dolutegravir; format: functional
[6] = Inhibition of HIV1 integrase strand transfer activity using 5'-end 32P labeled DNA substrate measured after 2 hrs by PAGE based phosphor imaging method; design: species or system Human immunodeficiency virus 1; procedure, shortened: as §1
[7] = system: Human immunodeficiency virus 1; experiment: Selectivity ratio of EC50 for VSV-G pseudotyped HIV1 harboring integrase N155H mutant infected in HOS cells to EC50 for VSV-G pseudotyped HIV1 harboring wild-type integrase infected in HOS cells; format: functional; procedure, shortened: as §3
[8] = system: Human immunodeficiency virus 1; experiment: Antiviral activity against VSV-G pseudotyped HIV1 harboring integrase R263K mutant infected in HOS cells pretreated […] for 3 hrs followed by viral infection measured after 48 hrs by luciferase reporter gene assay relative to dolutegravir; format: functional
[9] = system: Human immunodeficiency virus 1; experiment: Selectivity ratio of EC50 for VSV-G pseudotyped HIV1 harboring integrase H51Y mutant infected in HOS cells to EC50 for VSV-G pseudotyped HIV1 harboring wild-type integrase infected in HOS cells; format: functional; procedure, shortened: as §3
[10] = system: Human immunodeficiency virus 1; experiment: Antiviral activity against VSV-G pseudotyped HIV1 harboring integrase G118R mutant infected in HOS cells pretreated […] for 3 hrs followed by viral infection measured after 48 hrs by luciferase reporter gene assay; format: functional, cell-based; details: Human immunodeficiency virus 1, HOS; procedure, shortened: as §2
[11] = system: Human immunodeficiency virus 1; experiment: Antiviral activity against VSV-G pseudotyped HIV1 harboring integrase G140S/Q148H double mutant infected in HOS cells pretreated […] for 3 hrs followed by viral infection measured after 48 hrs by luciferase reporter gene assay relative to dolutegravir; format: functional
[12] = system: Human immunodeficiency virus 1; experiment: Antiviral activity against VSV-G pseudotyped HIV1 harboring integrase Y143R mutant infected in HOS cells pretreated […] for 3 hrs followed by viral infection measured after 48 hrs by luciferase reporter gene assay relative to dolutegravir; format: functional
[13] = system: Human immunodeficiency virus 1; experiment: Antiviral activity against VSV-G pseudotyped HIV1 harboring integrase E92Q mutant infected in HOS cells pretreated […] for 3 hrs followed by viral infection measured after 48 hrs by luciferase reporter gene assay; format: functional, cell-based; details: Human immunodeficiency virus 1, HOS; procedure, shortened: as §2
[14] = system: Human immunodeficiency virus 1; experiment: Antiviral activity against VSV-G pseudotyped HIV1 harboring integrase Y143R mutant infected in HOS cells pretreated […] for 3 hrs followed by viral infection measured after 48 hrs by luciferase reporter gene assay; format: functional, cell-based; details: Human immunodeficiency virus 1, HOS; procedure, shortened: as §2
[15] = system: Human immunodeficiency virus 1; experiment: Selectivity ratio of EC50 for VSV-G pseudotyped HIV1 harboring integrase Y143R mutant infected in HOS cells to EC50 for VSV-G pseudotyped HIV1 harboring wild-type integrase infected in HOS cells; format: functional; procedure, shortened: as §3
[16] = system: Human immunodeficiency virus 1; experiment: Selectivity ratio of EC50 for VSV-G pseudotyped HIV1 harboring integrase H51Y/R263K double mutant infected in HOS cells to EC50 for VSV-G pseudotyped HIV1 harboring wild-type integrase infected in HOS cells; format: functional; procedure, shortened: as §3
[17] = system: Human immunodeficiency virus 1; experiment: Antiviral activity against VSV-G pseudotyped HIV1 harboring integrase G118R mutant infected in HOS cells pretreated […] for 3 hrs followed by viral infection measured after 48 hrs by luciferase reporter gene assay relative to dolutegravir; format: functional
[18] = system: Human immunodeficiency virus 1; experiment: Antiviral activity against VSV-G pseudotyped HIV1 harboring wild-type integrase infected in HOS cells pretreated […] for 3 hrs followed by viral infection measured after 48 hrs by luciferase reporter gene assay; format: functional, cell-based; details: Human immunodeficiency virus 1, HOS; procedure, shortened: as §2
[19] = system: Human immunodeficiency virus 1; experiment: Antiviral activity against VSV-G pseudotyped HIV1 harboring integrase R263K mutant infected in HOS cells pretreated […] for 3 hrs followed by viral infection measured after 48 hrs by luciferase reporter gene assay; format: functional, cell-based; details: Human immunodeficiency virus 1, HOS; procedure, shortened: as §2
[20] = system: Human immunodeficiency virus 1; experiment: Antiviral activity against VSV-G pseudotyped HIV1 harboring integrase H51Y mutant infected in HOS cells pretreated […] for 3 hrs followed by viral infection measured after 48 hrs by luciferase reporter gene assay; format: functional, cell-based; details: Human immunodeficiency virus 1, HOS; procedure, shortened: as §2
[21] = system: Human immunodeficiency virus 1; experiment: Antiviral activity against VSV-G pseudotyped HIV1 harboring integrase H51Y mutant infected in HOS cells pretreated […] for 3 hrs followed by viral infection measured after 48 hrs by luciferase reporter gene assay relative to dolutegravir; format: functional
[22] = system: Human immunodeficiency virus 1; experiment: Selectivity ratio of EC50 for VSV-G pseudotyped HIV1 harboring integrase G140S/Q148H mutant infected in HOS cells to EC50 for VSV-G pseudotyped HIV1 harboring wild-type integrase infected in HOS cells; format: functional; procedure, shortened: as §3
[23] = system: Human immunodeficiency virus 1; experiment: Antiviral activity against VSV-G pseudotyped HIV1 harboring integrase N155H mutant infected in HOS cells pretreated […] for 3 hrs followed by viral infection measured after 48 hrs by luciferase reporter gene assay relative to dolutegravir; format: functional
[24] = system: Human immunodeficiency virus 1; experiment: Antiviral activity against VSV-G pseudotyped HIV1 harboring integrase H51Y/R263K double mutant infected in HOS cells pretreated […] for 3 hrs followed by viral infection measured after 48 hrs by luciferase reporter gene assay relative to dolutegravir; format: functional
[25] = system: Human immunodeficiency virus 1; experiment: Antiviral activity against VSV-G pseudotyped HIV1 harboring wild-type integrase infected in HOS cells pretreated […] for 3 hrs followed by viral infection measured after 48 hrs by luciferase reporter gene assay relative to dolutegravir; format: functional
[26] = system: Human immunodeficiency virus 1; experiment: Antiviral activity against VSV-G pseudotyped HIV1 harboring integrase T66I mutant infected in HOS cells pretreated […] for 3 hrs followed by viral infection measured after 48 hrs by luciferase reporter gene assay; format: functional, cell-based; details: Human immunodeficiency virus 1, HOS; procedure, shortened: as §2
[27] = system: Human immunodeficiency virus 1; experiment: Antiviral activity against VSV-G pseudotyped HIV1 harboring integrase G140S/Q148H double mutant infected in HOS cells pretreated […] for 3 hrs followed by viral infection measured after 48 hrs by luciferase reporter gene assay; format: functional, cell-based; details: Human immunodeficiency virus 1, HOS; procedure, shortened: as §2
[28] = system: Human immunodeficiency virus 1; experiment: Selectivity ratio of EC50 for VSV-G pseudotyped HIV1 harboring integrase T66I mutant infected in HOS cells to EC50 for VSV-G pseudotyped HIV1 harboring wild-type integrase infected in HOS cells; format: functional; procedure, shortened: as §3
[29] = system: Human immunodeficiency virus 1; experiment: Selectivity ratio of EC50 for VSV-G pseudotyped HIV1 harboring integrase E92Q mutant infected in HOS cells to EC50 for VSV-G pseudotyped HIV1 harboring wild-type integrase infected in HOS cells; format: functional; procedure, shortened: as §3
HOS = experiment: (§4) Cytotoxicity against HOS cells assessed as reduction in cell viability after 48 hrs by ATPLite luminescence assay; format: cell-based; details: human, hos, 48 h
Procedure, shortened: (§5)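 HOS cells seeded at 4000 per well the day before, exposed to compounds over 250 to 0.05 μM at 37 °C for 48 h. ATP measured by luminescence after lysis and 20 min signal development at room temperature.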

[30] = system: Human immunodeficiency virus 1; experiment: Selectivity ratio of EC50 for VSV-G pseudotyped HIV1 harboring integrase G118R mutant infected in HOS cells to EC50 for VSV-G pseudotyped HIV1 harboring wild-type integrase infected in HOS cells; format: functional; procedure, shortened: as §3
[31] = system: Human immunodeficiency virus 1; experiment: Antiviral activity against VSV-G pseudotyped HIV1 harboring integrase N155H mutant infected in HOS cells pretreated […] for 3 hrs followed by viral infection measured after 48 hrs by luciferase reporter gene assay; format: functional, cell-based; details: Human immunodeficiency virus 1, HOS; procedure, shortened: as §2
[32] = as §4; format: cell-based; details: human, HOS cells; procedure, shortened: as §5

| Compound | IC50 [1] | EC50 [2] | Ratio EC50 [4] | IC50 [6] | Ratio EC50 [7] | Ratio EC50 [9] | EC50 [10] | EC50 [13] | EC50 [14] | Ratio EC50 [15] | Ratio EC50 [16] | EC50 [18] | EC50 [19] | EC50 [20] | Ratio EC50 [22] | EC50 [26] | EC50 [27] | Ratio EC50 [28] | Ratio EC50 [29] | Ratio EC50 [30] | further results |
| --- | --- | --- | --- | --- | --- | --- | --- | --- | --- | --- | --- | --- | --- | --- | --- | --- | --- | --- | --- | --- | --- |
| COC(=O)CCc1cnc2c(c1)c(N)c(C(=O)NCc1ccc(F)cc1F)c(=O)n2O | 2900 nM | 2.4 nM | 0.7 | 3.1 nM | 3 | 0.9 | 4.8 nM | 2 nM | 0.67 nM | 1 | 3 | 0.67 nM | 0.5 nM | 0.63 nM | 8 | 0.53 nM | 5.3 nM | 0.8 | 3 | 7 | fold change (FC) [3]: 0.59; fold change (FC) [5]: 0.87; fold change (FC) [8]: 0.05; fold change (FC) [11]: 0.91; fold change (FC) [12]: 0.16; fold change (FC) [17]: 0.37; fold change (FC) [21]: 0.2; fold change (FC) [23]: 0.64; fold change (FC) [24]: 0.15; fold change (FC) [25]: 0.42; CC50 (HOS): > 250000 nM |
| CC(=O)OCCCc1cnc2c(c1)c(N)c(C(=O)NCc1ccc(F)cc1F)c(=O)n2O | 14300 nM | 3.9 nM | 1 | 10 nM | 4 | 0.6 | 5.9 nM | 1.2 nM | 2.9 nM | 2 | 3 | 1.4 nM | 1.8 nM | 0.8 nM | 9 | 0.75 nM | 13 nM | 0.5 | 1 | 4 | EC50 [31]: 5.4 nM; CC50 (HOS): > 250000 nM |
| O=C(NCc1ccc(F)cc1F)c1c(NCCO)c2cc(CCCCCO)cnc2n(O)c1=O | 4000 nM | 31 nM | 1 | 2.5 nM | 1 | 0.8 | 24 nM | 6.5 nM | 12 nM | 0.9 | 2 | 13 nM | 18 nM | 11 nM | 1 | 1.9 nM | 16 nM | 0.1 | 0.5 | 2 | EC50 [31]: 15 nM; CC50 (HOS): > 250000 nM |
| COC(=O)CCc1cnc2c(c1)c(NCCO)c(C(=O)NCc1ccc(F)cc1F)c(=O)n2O | 3200 nM | 2.5 nM | 2 | 3.1 nM | 1 | 2 | 4.8 nM | 2.7 nM | 3.8 nM | 0.9 | 0.9 | 4.1 nM | 6.5 nM | 6.9 nM | 4 | 0.62 nM | 16 nM | 0.2 | 0.7 | 1 | EC50 [31]: 3.9 nM; CC50 (HOS): > 250000 nM |
| Nc1c(C(=O)NCc2ccc(F)cc2F)c(=O)n(O)c2ncc(CCCCCO)cc12 | 8200 nM | 2.6 nM | 2 | 2.7 nM | 2 | 3 | 5.3 nM | 3.8 nM | 3 nM | 2 | 2 | 1.3 nM | 2.6 nM | 3.8 nM | 7 | 0.93 nM | 9.4 nM | 0.7 | 3 | 4 | fold change (FC) [3]: 1.03; fold change (FC) [5]: 1.65; fold change (FC) [8]: 0.24; fold change (FC) [11]: 1.62; fold change (FC) [12]: 0.71; fold change (FC) [17]: 0.41; EC50 [31]: 2.4 nM; fold change (FC) [21]: 1.19; fold change (FC) [23]: 0.67; fold change (FC) [24]: 0.16; fold change (FC) [25]: 0.81; CC50 at 48 h [32]: > 250000 nM |
